The target in one data set is T1, Monoamine oxidase (Rattus norvegicus, UniProt P19643+P21396).
T1 sequence (P19643 whole entry): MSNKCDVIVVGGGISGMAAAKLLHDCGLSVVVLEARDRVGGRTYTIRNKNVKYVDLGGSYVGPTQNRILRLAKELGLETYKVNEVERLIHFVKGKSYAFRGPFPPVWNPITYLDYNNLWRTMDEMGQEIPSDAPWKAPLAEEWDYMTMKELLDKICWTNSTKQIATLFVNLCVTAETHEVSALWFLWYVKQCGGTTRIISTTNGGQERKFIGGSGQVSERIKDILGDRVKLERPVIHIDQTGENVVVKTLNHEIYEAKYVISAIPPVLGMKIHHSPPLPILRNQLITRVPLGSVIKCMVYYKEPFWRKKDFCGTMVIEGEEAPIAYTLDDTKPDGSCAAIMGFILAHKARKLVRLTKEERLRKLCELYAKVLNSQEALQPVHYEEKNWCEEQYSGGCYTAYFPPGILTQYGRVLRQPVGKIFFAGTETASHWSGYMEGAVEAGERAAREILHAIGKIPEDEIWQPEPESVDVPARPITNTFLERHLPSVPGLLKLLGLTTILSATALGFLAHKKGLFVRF
T1 sequence (P21396 whole entry): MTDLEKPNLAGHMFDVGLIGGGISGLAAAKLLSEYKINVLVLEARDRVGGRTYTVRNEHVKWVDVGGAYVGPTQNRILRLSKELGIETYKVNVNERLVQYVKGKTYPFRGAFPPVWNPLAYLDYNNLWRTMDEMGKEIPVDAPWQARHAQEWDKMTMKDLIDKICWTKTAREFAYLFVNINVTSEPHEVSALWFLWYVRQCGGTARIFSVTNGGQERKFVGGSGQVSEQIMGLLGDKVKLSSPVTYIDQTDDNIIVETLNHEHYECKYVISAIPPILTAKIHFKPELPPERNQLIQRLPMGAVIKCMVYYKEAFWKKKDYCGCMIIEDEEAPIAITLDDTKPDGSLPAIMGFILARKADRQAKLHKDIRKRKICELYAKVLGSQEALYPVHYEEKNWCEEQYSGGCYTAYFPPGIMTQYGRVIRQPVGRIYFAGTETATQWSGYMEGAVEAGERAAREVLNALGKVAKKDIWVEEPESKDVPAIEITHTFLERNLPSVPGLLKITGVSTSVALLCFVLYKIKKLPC
The data set can be described thus: Binding affinity to I2-IBS, imidazoline binding site of MAO. It is filed as functional.

The target of data set [1] is T2, Amine oxidase [flavin-containing] B (Rattus norvegicus, UniProt P19643).
T2 sequence (P19643 whole entry): T1 sequence (P19643 whole entry)
As to the kind of experiment: Inhibition of MAO-B in rat liver assessed as inhibition of [14C]PEA oxidation in presence of 0.1 uM clorgyline. It is filed as functional. In a few lines: (§1)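 Rat liver homogenized in 50 mM sodium phosphate, pH 7.5, with protease inhibitors, then filtered. 10-20 µg crude protein incubated 20 min at 37 °C with the test compound across increasing concentrations. MAO-A substrate: 200 µM [14C]5-HT. MAO-B substrate: 20 µM [14C]PEA plus 0.1 µM clorgyline. Stopped with 4 N HCl; product extracted into ethyl acetate/toluene and counted by scintillation. IC50 taken from sigmoid curves; three experiments.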

The target in data set [2] is T3, Amine oxidase [flavin-containing] A (Rattus norvegicus, UniProt P21396).
T3 sequence (P21396 whole entry): T1 sequence (P21396 whole entry)
The data set can be described thus: Residual activity at MAO-A in Sprague-Dawley rat liver at 50 mg/kg, ip. On the set-up: dose 50 mg/kg, route intraperitoneal. In kind it is functional, organism-based. The note with it: read-out: Activity. The gist of the method: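 Male Sprague Dawley rats (about 250 g) received three i.p. injections of 50 mg/kg (10 mg/mL in DMSO/saline or saline) or vehicle, given 20 h, 4 h 30 min and 1 h 30 min before sacrifice. Four rats per group; three per vehicle control. Frozen liver homogenate assayed for MAO-A with 200 µM [14C]5-HT. Expressed relative to vehicle-treated animals.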

For data set [3], the target named is T3, Amine oxidase [flavin-containing] A. As to the kind of experiment: Inhibition of MAO-A in rat liver assessed as decrease in [14C]5-HT oxidation at 10 uM after 20 mins relative to control. In kind it is functional. The note with it: read-out: Activity. In a few lines:
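Rat liver homogenate (0.5 mg/mL) in 50 mM phosphate, pH 7.4, incubated 20 min at 37 °C with 10 µM compound or vehicle. MAO-A activity read with 200 µM [14C]serotonin, before and after washing (40 000 g centrifugation, buffer wash, resuspension). Expressed as percent of unwashed vehicle-treated homogenate; duplicate experiments.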

For data set [4] the target is unchanged. The data set can be described thus: Inhibition of MAO-A in rat liver assessed as inhibition of [14C]5-HT oxidation. In kind it is functional. The gist of the method:
as §1

Data set [5] concerns the target T2, Amine oxidase [flavin-containing] B. As to the kind of experiment: Decrease in MAO-B activity in Sprague-Dawley rat brain at 50 mg/kg, ip. On the set-up: dose 50 mg/kg, route intraperitoneal. It is filed as functional, organism-based. The note with it: in vivo. In a few lines: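 Male Sprague Dawley rats (~250 g), four per group, got three ip doses of 50 mg/kg (10 mg/mL in saline or DMSO/saline), 20 h, 4 h 30 min and 1 h 30 min before sacrifice. Brain was stored at -80 °C and homogenized in 50 mM phosphate, pH 7.5. Homogenate was incubated 20 min at 37 °C with 20 µM [14C]PEA plus 0.1 µM clorgyline. Extracted product was scintillation-counted and compared with vehicle.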

Structures are written as SMILES.

As for `c1ccc([C@H]2O[C@@H]2C2=NCCN2)cc1` (relative stereo), on Monoamine oxidase, the “Log Ki” value is recorded as -7.55.

As for `Nc1cccc(-c2ccc(C3=NCCN3)o2)c1` [AMIFURALINE], the IC50 in data set [1] is 19.1 µM; in data set [4] it was 0.6 µM. The activity at 50 mg/kg in data set [2] came to 36%. Besides, in data set [3], the inhibition at 10 µM came out at 85%.

With `C1=C(C2=NCCN2)CCc2ccccc21`, the “Log Ki” value at Monoamine oxidase was -7.95.

In the case of `C(=C\c1ccccc1)/C1=NCCN1` [TRACIZOLINE], the “Log Ki” value on Monoamine oxidase was -8.72.

Take `c1ccc(-c2ccc(C3=NCCN3)o2)cc1` [FURALINE]: on Monoamine oxidase, the “Log Ki” value was -7.68.

With `c1ccc(-c2ccc(C3=NCCN3)cn2)cc1`, in data set [3], the inhibition at 10 µM was found to be 53%. For the same compound, in data set [4], the IC50 is 1.8 µM. In addition, in data set [5], the Activity entry is recorded as “Active”.

Consider `OCc1ccc(-c2ccc(C3=NCCN3)o2)cc1`, for which the inhibition at 10 µM in data set [3] was determined as 79%. In addition, the IC50 in data set [4] worked out at 1.2 µM.

What is called IC50 is the concentration needed to halve the response being measured.

For the origin of these results see ChEMBL document CHEMBL1146920, “3-[5-(4,5-dihydro-1H-imidazol-2-yl)-furan-2-yl]phenylamine (Amifuraline), a promising reversible and selective peripheral MAO-A inhibitor” (J Med Chem, 2006).
